Screening data: PubChem BioAssay, Sanford-Burnham Center for Chemical Genomics
Shown are actives, neighbours in structure and some others; about 1.7% of the full set was active somewhere.
Scp-1 inhibitor: inhibitors of human Scp-1 phosphatase. Q9GZU7. actives 0.88% (n = 340,000). AID 493091. Recombinant Scp1, phosphopeptide, malachite green phosphate absorbance. inhibition, % at 20 µM;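 active = inhibition above about 50% at 20 µM, limit read from the data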;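 also: plate controls were DMSO wells with enzyme for no effect and wells lacking enzyme for full effect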
Target sequence (Q9GZU7 76-261 limits assumed): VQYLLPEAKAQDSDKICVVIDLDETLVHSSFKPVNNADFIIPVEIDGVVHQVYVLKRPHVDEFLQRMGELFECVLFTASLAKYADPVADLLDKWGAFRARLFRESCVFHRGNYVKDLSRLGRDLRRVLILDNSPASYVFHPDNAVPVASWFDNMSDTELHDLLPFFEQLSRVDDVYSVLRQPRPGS
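Test system – truncated SCP-1 phosphatase (76-261aa) · Reagent – Phosphorylated 17-residue peptide substrate · Incubation – 45 min room-temperature reaction, 5 min colour, 30 min stabiliser · Detection – colorimetric phosphate reagent with accelerator and stabiliser, absorbance at 630 nm · Measure – % inhibition at 20 µM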
DNMT1 block: blocks human DNA methyltransferase DNMT1; P26358; DNMT1 molecular beacon, Hinp1I cleavage, fluorescence; inhibition (reported as % activation of signal), % at 10 µM; actives 0.83% (n = 360,000); AID 588458; in the data active = inhibition above about 50%
SUMO1 PPI mod: alters human SUMO1 binding to SIM partners; P63165; SUMO1 binding to a labelled peptide, TR-FRET, 1 h; inhibition, % at 20 µM; actives 0.33% (n = 360,000); AID 602429; in the data active = inhibition above about 37%
Target sequence (P63165 whole entry, looked up): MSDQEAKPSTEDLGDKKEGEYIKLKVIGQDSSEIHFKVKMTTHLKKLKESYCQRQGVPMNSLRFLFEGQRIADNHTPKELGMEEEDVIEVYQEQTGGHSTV
STEP block: blocks human striatal-enriched tyrosine phosphatase; P54829; recombinant STEP, OMFP fluorogenic substrate, fluorescence; inhibition, % at 20 µM; actives 0.25% (n = 360,000); AID 588621;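 active = inhibition at 20 µM, scaled per plate between control wells, above about 37%, limit read from the data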;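 also: 0% = DMSO with enzyme and substrate and 100% = substrate only without enzyme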
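medium = Bis-Tris buffer pH 6.0, 2.5 mM DTT, 0.005% Tween 20 | test system = STEP (striatal-enriched tyrosine phosphatase) enzyme, cell-free | measure = normalized % inhibition | compound dosing = 20 µM, 1% DMSO | also added = 25 µM OMFP | schedule = reaction 20 min, ambient temperature | measured by = fluorescence read at 480 nm ex / 540 nm em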
LMPTP inh: LMPTP (human) inhibition. P24666. recombinant LMPTP-A, OMFP fluorogenic substrate, fluorescence intensity. inhibition, % at 20 µM. actives 0.22% (n = 360,000). AID 651560;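 active = compounds that cut the enzyme signal by at least half of the control window in the single-dose screen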;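 also: plate controls were DMSO wells with enzyme plus substrate for no effect and substrate without enzyme for full effect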
Target sequence (P24666 whole entry, looked up): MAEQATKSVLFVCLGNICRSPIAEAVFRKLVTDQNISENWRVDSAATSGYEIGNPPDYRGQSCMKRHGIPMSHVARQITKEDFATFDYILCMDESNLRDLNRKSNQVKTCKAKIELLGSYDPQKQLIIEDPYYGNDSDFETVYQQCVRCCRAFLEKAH
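Assay system: LMPTP-A, protein tyrosine phosphatase of low molecular weight / Medium: pH 6.0 Bis-Tris buffer with DTT and Triton X-100 / Schedule: 50 min enzyme reaction at room temperature, protected from light / Measured by: endpoint fluorescence intensity from OMFP dephosphorylation / Read-out basis: % inhibition relative to no-enzyme and uninhibited control wells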
* marks the source's active call; other numbers are inactive results; x = no result shown; ! = a repeat was not active.

SMILES | Scp-1 inhibitor | DNMT1 block | SUMO1 PPI mod | STEP block | LMPTP inh
Cc1ccc(S(=O)(=O)CCC(=O)OCc2cc(C)ccc2C)cc1 | -9 | 2 | 3 | -1 | 0
CC(C)Cn1c(-c2cc(Br)ccc2F)nc2c1c(=O)[nH]c(=O)n2CC(C)C | -10 | -3 | 6 | -2 | 1
CN(C)CCN1C(=O)c2cccc3cc([N+](=O)[O-])cc(c23)C1=O | 5 | 69* | 1 | 0 | 4
CCc1ccc(Nc2n[n+](-c3ccccc3)c(-c3ccc(OC)c(Br)c3)s2)cc1 | 1 | 6 | -77 | 2 | 1
O=C(Cn1c(=O)oc2ccccc21)Nc1ccc(Br)cc1 | -2 | 2 | 6 | 1 | 1
NNC(=O)C(=O)Nc1ccc(O)cc1 | -2 | 0 | -1 | -2 | 0
Cc1ccc2c(c1)nc1c3ccccc3nc(-c3ccccc3N)n21 | x | -10 | 2 | 0 | 0
Cc1ccc(C(=O)NCC(=O)Nc2ccccc2C)o1 | x | 2 | -2 | 0 | -1
Cc1c(C(=O)OCc2ccccc2)[nH]c2c1C(=O)CC(c1ccco1)C2 (configuration not stated) | 71* | 68* | 8 | 3 | 79*
O=C(CSc1ccc(-c2ccncc2)nn1)c1ccc(Cl)cc1 | 2 | 8 | 51* | 3 | 0
CC(C)CS(=O)(=O)C1=NN2C(=N)/C(=C\c3ccc(OC(=O)c4ccco4)cc3)C(=O)N=C2S1 | 69* | 10 | -6 | 10 | 5
CSCCC(NC(=O)c1ccccc1Cl)C(=O)N1CCCC(C)C1 (configuration not stated) | -1 | -8 | 8 | 1 | 2
OC(Cc1cccnc1)c1ccccc1 (configuration not stated) | -5 | 0 | 28 | -2 | -3
O=C(CNc1ccc(Cl)c(C(F)(F)F)c1)N1CCN(S(=O)(=O)c2ccccc2)CC1 | 69* | -1 | 0 | 2 | 2
O=S(=O)(c1ccc(F)c(Cl)c1)N1CCN(C/C=C/c2ccccc2)CC1 | -2 | 1 | 41* | 3 | 2
Clc1ccc(C2=Nn3c(nnc3-c3cccnc3)SC2)s1 | 3 | 9 | -9 | 4 | -2
COCCN1C(=NCCCOC(C)C)N[C@@H](c2ccccc2)C(C(=O)OC)=C1C | 55* | 3 | 2 | -2 | -2
Cc1ccccc1N=Nc1ccc(O)c2ncccc12 | 0 | 71* | -7 | 4 | -1
COc1cc(C(=O)C(=O)c2ccc(OC)c(OC)c2)ccc1O | -18 | 8 | 38* | 1 | -1
CCc1nc2ccc(C(=O)N3CCN(S(=O)(=O)CC)CC3)cn2c1N(CC)Cc1cccc(Br)c1 | x | 4 | -1 | 0 | -5
CC1CCCCC1NC(=O)CN(C)S(=O)(=O)c1ccc2c(c1)c(=O)n(C)c(=O)n2C (configuration not stated) | -3 | 4 | 6 | 0 | -2
Cc1cc(C)c(C2=Nn3c(C)nnc3SC2C)cc1C (configuration not stated) | -5 | -1 | 3 | -2 | -1
O=[N+]([O-])c1cc([N+](=O)[O-])c2oc(-c3ccccc3)c(Br)c2c1O | -12 | -6 | 43* | 16 | 9
Cc1c(C(=O)N(Cc2cccc(Br)c2)C2CCS(=O)(=O)C2)oc2ccc(F)cc12 (configuration not stated) | -4 | -1 | -5 | -2 | 4
CCOC(=O)C1=C(C)N(CCCCCC(=O)O)C(=O)NC1c1cccc([N+](=O)[O-])c1 (configuration not stated) | -6 | 92* | -4 | 1 | -1
SMILES | Scp-1 inhibitor | DNMT1 block | SUMO1 PPI mod | STEP block | LMPTP inh
N=C1/C(=C\c2ccc(-c3cccc(Cl)c3)o2)C(=O)N=C2SC=C(c3ccccc3)N12 | -6 | 61* | 19 | 6 | 8
CCCCn1c(N)c(N(CC(C)C)C(=O)c2oc3ccc(Br)cc3c2C)c(=O)[nH]c1=O | -7 | 11 | 0 | 1 | 0
CC(C)(C)OC(=O)N(Cc1ccccc1)Cc1ccc(OCc2cccc(NC(=O)C3CC3)c2)cc1 | -4 | 1 | 0 | -1 | 3
Cc1ccc(C(=O)c2ccccc2C(=O)OCC(=O)NC(=O)NC(C)(C)C)cc1 | 0 | 2 | 45* | 1 | -1
COc1ccc(Nc2nc(-c3ccc4c(c3)NC(=O)CO4)cs2)cc1 | 1 | -26 | -4 | 0 | 54*
CCCC(C)C(=O)Nc1nc(C)c(-c2csc(Nc3cc(Cl)ccc3C)n2)s1 (configuration not stated) | 8 | -28 | 78* | -2 | -1
COc1ccc(CNc2ncnc(N)n2)cc1 | 9 | -1 | 2 | -3 | -2
Cn1ncc(Cl)c1C(=O)Nc1cccc(Cl)c1 | -10 | -9 | -2 | 2 | -1
Cc1cc2c(cc1C)[n+](C)cn2CC(O)COCc1ccccc1 (configuration not stated) | 33 | 5 | -2 | 1 | 0
COc1cc(OC)cc(C(=O)NC2CC3CCC(C2)N3C)c1 (configuration not stated) | 2 | 4 | 2 | -3 | 0
Cc1nc2cc(-c3ccsc3-n3c(C)ccc3C)[nH]n2c(=O)c1Cl | 25 | 44 | 41* | -2 | 50
O=C1c2ccccc2C(=O)c2c([N+](=O)[O-])ccc(O)c21 | 67* | 48 | 3 | 32 | 8
COc1ccc([C@H]2C[C@H](n3cc(-c4ccc(F)cc4)nn3)[C@@H](O)CN2CC2CCCCC2)cc1 | x | 0 | -1 | 0 | 2
NNc1ccc([N+](=O)[O-])c2[nH][nH]c(=O)c12 | x | 85* | 99* | 96* | 84*
Cc1cc(N2CCN(C(C(=O)NC3CCCC3)c3ccc(-c4ccccc4)cc3)CC2)c2ccccc2n1 (configuration not stated) | x | x | -2 | x | 94*
Cc1cccn2c(=O)c(/C=N/O)c(Nc3ccccc3F)nc12 | -11 | 11 | 52* | 2 | 16
Cn1cc([N+](=O)[O-])c(C(=O)Nc2ccc(-c3nc4ccccc4o3)cc2)n1 | 15 | 3 | 46* | 1 | 0
C=CCN(CC=C)C(=O)c1ccc(OC2CCN(C(C)=O)CC2)c(OC)c1 | -8 | 1 | 0 | -1 | -1
COc1ccc(S(=O)(=O)N2CCCCCC2)cc1C(=O)N(CC(C)C)C1CCS(=O)(=O)C1 (configuration not stated) | -3 | -5 | 3 | 2 | -2
